High-throughput results: PubChem BioAssay, several laboratories
NLRP3 yeast inh: blocks the NALP3 inflammasome reconstituted in yeast. Yeast reconstituted NLRP3/ASC/caspase-1, beta-gal luminescence, 24 h. inhibition, % at 10 µM. 330,000 compounds, 0.39% hits. AID 2825;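 active means inhibition of 50% or more; inactive means inhibition below 50%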;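 further: plate controls were induced DMSO wells for no effect and uninduced yeast grown without galactose for full effect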
ATG4B inhibitor: blocks human ATG4B protease cleavage of LC3 substrate. ATG4B cleavage of LC3-PLA2, NBD-HPC fluorescence, 1 h. inhibition, % at 8.33 µM. AID 504462. 340,000 compounds, 0.51% hits; in the data active means inhibition above about 40%
NALP1 yeast inh: inhibitors of NALP1 inflammasome in yeast; S. cerevisiae NALP1/ASC/caspase-1 growth, X-gal OD620, 72 h; inhibition, % at 10 µM; 280,000 compounds, 0.61% hits; AID 2071; in the data active means inhibition mostly above about 24%, no sharp cut-off; inactive means mostly below about 32%
Calb FLC: C. albicans growth modulation with fluconazole. C. albicans CaCi-2 + fluconazole, Alamar Blue growth, 48 h. 300,000 compounds, 0.57% hits. growth inhibition, % (concentration not given with the values);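 active means growth inhibition above about 58% in most replicates, limit read from the data, passing the limit was not always enough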;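 further: all wells also contain fluconazole at 8 µg/ml as a sub-toxic cotreatment; 0% = median of DMSO wells and 100% = median of geldanamycin control wells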
UCH37 DUB inh: blocks the human deubiquitinase UCH37; AID 588478; purified proteasome/UCH37, Ub-AMC cleavage fluorescence; 330,000 compounds, 0.33% hits; Q9Y5K5; inhibition, % (concentration not given with the values);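 active means mean inhibition over replicate wells above about 20%, limit read from the data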;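 further: 0% = compound-free wells with enzyme and 100% = wells lacking proteasome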
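Test system – human UCH37 enzyme supplied as purified proteasome complex · Incubation – 30 min preincubation with enzyme, 25 min cleavage at room temperature · Detection – AMC fluorescence from Ub-AMC cleavage, excitation 355 nm, emission 460 nm · Benchmarks – no-proteasome wells (full inhibition) and compound-free wells (no inhibition)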
ALR H2O2 inh: human ALR oxidase inhibition via reduced H2O2; 290,000 compounds, 3.8% hits; P55789; inhibition, % (test concentration not listed); purified ALR, DTT oxidation, H2O2 HRP-luminol luminescence;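 active means mean replicate inhibition above about 79%, with every replicate also reaching it, limit read from the data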
Target sequence (P55789 whole entry, looked up): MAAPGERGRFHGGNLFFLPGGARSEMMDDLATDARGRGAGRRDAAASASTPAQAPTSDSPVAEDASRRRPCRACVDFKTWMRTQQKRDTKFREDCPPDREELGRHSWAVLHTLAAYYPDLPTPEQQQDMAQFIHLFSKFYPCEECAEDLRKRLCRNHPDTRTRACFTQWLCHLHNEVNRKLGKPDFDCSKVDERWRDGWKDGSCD
Starred values were filed as active, the others as inactive; u = inconclusive; x = not tested or not shown. A selection: hits, their analogues and other compounds. The true share with any hit is near 4.8%.

SMILES	NLRP3 yeast inh	ATG4B inhibitor	NALP1 yeast inh	Calb FLC	UCH37 DUB inh	ALR H2O2 inh
CC(=O)c1ccc(C(=O)N2CCCC(N3CCN(c4ccc(F)cc4)CC3)C2)s1 (centres undefined)	5	1	8	34	0	x
Cc1cc(Nc2ccc(Cl)cc2)n2ncnc2n1	3	-1	7	0	-2	-5
CC(=NNC(=O)c1cccnc1)c1ccc(-c2ccccc2)cc1	x	x	x	x	2	x
O=C(Nc1ccc(NC(=O)C2CCCCC2)nc1)c1ccccn1	15	4	8	-5	2	99*
CCCc1nn(C)c(C(=O)Nc2cccc(C)c2)c1Cl	28	4	46*	u	5	1
COC(=O)c1ccc(NC(=S)Nc2ccccc2)cc1	16	-16	25	16	5	1
Cc1ccc(N2C(=O)CS/C2=C(\C(Cl)=C(Cl)Cl)[N+](=O)[O-])cc1	25	15	-13	-4	4	98*
COc1ccc(N2C(=O)[C@@H]3[C@H](C2=O)[C@H]2c4ccccc4C=CN2[C@@H]3C(=O)Nc2ccccc2)cc1	16	-13	3	x	30*	11
Cc1ccc(S(=O)(=O)NN=Cc2ccccc2O)cc1	x	x	x	x	8	x
COc1ccc(OC)c(NC(=O)CCN2CCN(c3ccccc3)CC2)c1	15	-12	13	7	0	92*
Cn1c(=O)[nH]c(=O)c2c1nc(N1CCCC1)n2CC(O)COc1ccccc1 (centres undefined)	8	-6	14	-2	4	95*
O=C(c1ccc(Cn2cc(Cl)cn2)cc1)N1CCN(c2ccccc2)CC1	21	-11	2	15	2	98*
O=C(COC(=O)c1ccc(O)cc1)NC(=O)NCc1ccccc1	7	-8	x	x	1	x
Cc1ccc(C=NNC(=O)c2ccccn2)o1	x	x	x	x	11	x
C=C(C)Cn1c(N)cc(=O)nc1SCC(=O)Nc1cccc(C(F)(F)F)c1	-1	3	34	-4	3	97*
Cc1c(Cc2ccccc2)c(=O)oc2cc(OCc3nn[nH]n3)ccc12	-1	13	21	32	-213	98*
Cc1ccc2oc(N=C(N)NC(=O)C(C)(C)C)nc2c1	x	x	x	x	-4	x
CC(C)c1ccc(C2c3[nH]c4ccccc4c3C[C@H]3C(=O)N(c4ccccc4C(=O)N4CCC[C@H]4C(=O)O)C(=O)N23)cc1 (some centres undefined)	-11	-2	34	5	5	98*
O=[N+]([O-])c1cccc(C=Nn2c(-c3cccnc3)n[nH]c2=S)c1	x	x	x	x	7	x
O=C(Nc1nc(=O)c2ccccc2s1)c1ccccc1	22	-2	-7	87*	4	-1
CC/C(=C(\c1ccc(O)cc1)c1ccc(OCCN(C)C)cc1)c1ccccc1	21	9	26	x	2	97*
COc1ccc(C=NNc2nc3ccccc3[nH]2)cc1OC	x	x	x	x	-3	x
COc1ccc(C=NNS(=O)(=O)c2ccc(C)cc2)cc1	x	x	x	x	3	x
CCOc1ccc(C2NC(=O)c3sc(=S)n(-c4ccccc4)c3N2)cc1 (centres undefined)	2	2	16	-6	1	81*
Cc1ccc(Oc2ccc(S(=O)(=O)Nc3ccc(C(=O)O)cc3)cc2)cc1	18	-4	x	x	3	98*
SMILES	NLRP3 yeast inh	ATG4B inhibitor	NALP1 yeast inh	Calb FLC	UCH37 DUB inh	ALR H2O2 inh
COc1ccc(C(=O)NN=C(C)CC(=O)Nc2ccc3c(c2)OCCO3)c(OC)c1	x	x	x	x	0	x
COc1ccc2[nH]c(C(=O)O)c(NS(=O)(=O)c3ccc(F)cc3)c2c1	-9	-2	-1	x	-2	90*
CCOc1ccc2nc(SCc3ccc(C(=O)OC)o3)[nH]c2c1	34	-4	40	4	2	10
COc1ccc(C=NNc2nccnc2Cl)c(OC)c1	x	x	x	x	4	x
Cc1ccc(C(=O)N2CCCC(Nc3cccc(F)c3)C2)cc1N1CCNC1=O (centres undefined)	8	0	14	-4	3	36
COc1ccc(N2CCN(CC(=O)NCc3ccc(Cl)cc3)CC2)cc1	5	1	15	1	3	89*
CC(C)c1ccc(C=NNC(=O)C(=O)NCCCN2CCOCC2)cc1	x	x	x	x	3	x
CC1=C(C(=O)Nc2ccccc2)C(c2ccco2)NC(=O)N1 (centres undefined)	20	2	x	-10	0	x
CCSc1nsc(NC(=O)Nc2ccccc2F)n1	22	-4	8	-3	0	x
COc1ccc(C(=O)c2nccc3cc(OC)c(OC)cc23)cc1OC	5	1	x	x	48*	-25
